Experimental data: ChEMBL document CHEMBL1155297, “Synthesis, antimicrobial and antioxidant activities of substituted pyrazoles, isoxazoles, pyrimidine and thioxopyrimidine derivatives” (2009)
Converted amounts (≈) assume the structure as drawn.

test system: Staphylococcus aureus; assay: Antibacterial activity against Staphylococcus aureus NCIM 5021 at 100 ug/disk after 24 hrs by agar disk diffusion method; type: functional; settings: NCIM 5021, 24 h, read-out: IZ
How it was run: (§1)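 Agar disc diffusion on nutrient agar plates pre-inoculated with each bacterium. Sterile 6 mm filter-paper discs were moistened with compound in DMSO at the stated per-disc amount. Plates were incubated at 37 °C, and the growth-inhibition zone diameter was read after 24 h. Each determination was run in triplicate, and the mean of three independent readings is reported.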

Compared with Cc1ccc(S(=O)(=O)CC(C2C(=N)ON=C2N)S(=O)(=O)c2ccc(C)cc2)cc1 (stereo unspecified), NC1=NC(=S)N=C(N)C1C(CS(=O)(=O)c1ccccc1)S(=O)(=O)c1ccccc1 (stereo unspecified) is lower in zone of inhibition at 100 µg/disc: 26 mm for the first, 22 mm for the second.

test system: Staphylococcus aureus; assay: Antibacterial activity against Staphylococcus aureus NCIM 5021 at 200 ug/disk after 24 hrs by agar disk diffusion method; type: functional; settings: NCIM 5021, 24 h, read-out: IZ; how it was run: as §1

Going from Cc1ccc(S(=O)(=O)CC(C2C(=N)ON=C2N)S(=O)(=O)c2ccc(C)cc2)cc1 (stereo unspecified) to NC1=NC(=S)N=C(N)C1C(CS(=O)(=O)c1ccccc1)S(=O)(=O)c1ccccc1 (stereo unspecified), the zone of inhibition at 200 µg/disc falls from 27 mm to 25 mm.

test system: Bacillus subtilis; assay: Antibacterial activity against Bacillus subtilis NCIM 2063 at 100 ug/disk after 24 hrs by agar disk diffusion method; type: functional; settings: NCIM 2063, 24 h, read-out: IZ; how it was run: as §1

Compared with Cc1ccc(S(=O)(=O)CC(C2C(=N)ON=C2N)S(=O)(=O)c2ccc(C)cc2)cc1 (stereo unspecified), NC1=NC(=S)N=C(N)C1C(CS(=O)(=O)c1ccccc1)S(=O)(=O)c1ccccc1 (stereo unspecified) is lower in zone of inhibition at 100 µg/disc: 26 mm for the first, 23 mm for the second.

test system: Bacillus subtilis; assay: Antibacterial activity against Bacillus subtilis NCIM 2063 at 200 ug/disk after 24 hrs by agar disk diffusion method; type: functional; settings: NCIM 2063, 24 h, read-out: IZ; how it was run: as §1

First: Cc1ccc(S(=O)(=O)CC(C2C(=N)ON=C2N)S(=O)(=O)c2ccc(C)cc2)cc1 (stereo unspecified)
Second: NC1=NC(=S)N=C(N)C1C(CS(=O)(=O)c1ccccc1)S(=O)(=O)c1ccccc1 (stereo unspecified)
The zone of inhibition at 200 µg/disc of the first is higher: 29 mm for the first, 26 mm for the second.

test system: Klebsiella pneumoniae; assay: Antibacterial activity against Klebsiella pneumoniae NCIM 2957 at 100 ug/disk after 24 hrs by agar disk diffusion method; type: functional; settings: NCIM 2957, 24 h, read-out: IZ; how it was run: as §1

First: Cc1ccc(S(=O)(=O)CC(C2C(=N)ON=C2N)S(=O)(=O)c2ccc(C)cc2)cc1 (stereo unspecified)
Second: NC1=NC(=S)N=C(N)C1C(CS(=O)(=O)c1ccccc1)S(=O)(=O)c1ccccc1 (stereo unspecified)
The zone of inhibition at 100 µg/disc of the first is higher: 25 mm for the first, 21 mm for the second.

test system: Klebsiella pneumoniae; assay: Antibacterial activity against Klebsiella pneumoniae NCIM 2957 at 200 ug/disk after 24 hrs by agar disk diffusion method; type: functional; settings: NCIM 2957, 24 h, read-out: IZ; how it was run: as §1

Going from Cc1ccc(S(=O)(=O)CC(C2C(=N)ON=C2N)S(=O)(=O)c2ccc(C)cc2)cc1 (stereo unspecified) to NC1=NC(=S)N=C(N)C1C(CS(=O)(=O)c1ccccc1)S(=O)(=O)c1ccccc1 (stereo unspecified), the zone of inhibition at 200 µg/disc falls from 27 mm to 23 mm.

test system: Proteus vulgaris; assay: Antibacterial activity against Proteus vulgaris NCIM 2027 at 100 ug/disk after 24 hrs by agar disk diffusion method; type: functional; settings: NCIM 2027, 24 h, read-out: IZ; how it was run: as §1

First: Cc1ccc(S(=O)(=O)CC(C2C(=N)ON=C2N)S(=O)(=O)c2ccc(C)cc2)cc1 (stereo unspecified)
Second: NC1=NC(=S)N=C(N)C1C(CS(=O)(=O)c1ccccc1)S(=O)(=O)c1ccccc1 (stereo unspecified)
The zone of inhibition at 100 µg/disc of the first is higher: 24 mm for the first, 19 mm for the second.

test system: Proteus vulgaris; assay: Antibacterial activity against Proteus vulgaris NCIM 2027 at 200 ug/disk after 24 hrs by agar disk diffusion method; type: functional; settings: NCIM 2027, 24 h, read-out: IZ; how it was run: as §1

Going from Cc1ccc(S(=O)(=O)CC(C2C(=N)ON=C2N)S(=O)(=O)c2ccc(C)cc2)cc1 (stereo unspecified) to NC1=NC(=S)N=C(N)C1C(CS(=O)(=O)c1ccccc1)S(=O)(=O)c1ccccc1 (stereo unspecified), the zone of inhibition at 200 µg/disc falls from 25 mm to 21 mm.

test system: Fusarium solani; assay: Antifungal activity against Fusarium solani NCIM 1330 at 100 ug/disk after 48 hrs by agar disk diffusion method; type: functional; settings: NCIM 1330, 48 h, read-out: IZ
How it was run: (§2)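 Fungal disc diffusion on nutrient agar plates pre-inoculated with each fungus. 6 mm sterile paper discs carried the compound in DMSO at the stated amount per disc. Plates were held at 37 °C, and inhibition-zone diameter was measured after 48 h. Values are the mean of three independent triplicate readings.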

Going from CC(=O)N1CCN(c2ccc(OCC3COC(Cn4ccnc4)(c4ccc(Cl)cc4Cl)O3)cc2)CC1 (stereo unspecified) [KETOCONAZOLE] to Cc1ccc(S(=O)(=O)CC(C2C(=N)ON=C2N)S(=O)(=O)c2ccc(C)cc2)cc1 (stereo unspecified), the zone of inhibition at 100 µg/disc falls from 38 mm to 28 mm.

NC1=NC(=S)N=C(N)C1C(CS(=O)(=O)c1ccccc1)S(=O)(=O)c1ccccc1 (stereo unspecified) gave a zone of inhibition at 100 µg/disc of 18 mm.

test system: Fusarium solani; assay: Antifungal activity against Fusarium solani NCIM 1330 at 200 ug/disk after 48 hrs by agar disk diffusion method; type: functional; settings: NCIM 1330, 48 h, read-out: IZ; how it was run: as §2

Compared with CC(=O)N1CCN(c2ccc(OCC3COC(Cn4ccnc4)(c4ccc(Cl)cc4Cl)O3)cc2)CC1 (stereo unspecified) [KETOCONAZOLE], Cc1ccc(S(=O)(=O)CC(C2C(=N)ON=C2N)S(=O)(=O)c2ccc(C)cc2)cc1 (stereo unspecified) is lower in zone of inhibition at 200 µg/disc: 42 mm for the first, 31 mm for the second.

NC1=NC(=S)N=C(N)C1C(CS(=O)(=O)c1ccccc1)S(=O)(=O)c1ccccc1 (stereo unspecified) showed a zone of inhibition at 200 µg/disc of 20 mm.

test system: Curvularia lunata; assay: Antifungal activity against Curvularia lunata NCIM 716 at 100 ug/disk after 48 hrs by agar disk diffusion method; type: functional; settings: NCIM 716, 48 h, read-out: IZ; how it was run: as §2

Compared with CC(=O)N1CCN(c2ccc(OCC3COC(Cn4ccnc4)(c4ccc(Cl)cc4Cl)O3)cc2)CC1 (stereo unspecified) [KETOCONAZOLE], Cc1ccc(S(=O)(=O)CC(C2C(=N)ON=C2N)S(=O)(=O)c2ccc(C)cc2)cc1 (stereo unspecified) is lower in zone of inhibition at 100 µg/disc: 41 mm for the first, 28 mm for the second.

NC1=NC(=S)N=C(N)C1C(CS(=O)(=O)c1ccccc1)S(=O)(=O)c1ccccc1 (stereo unspecified) gave a zone of inhibition at 100 µg/disc of 19 mm.

test system: Curvularia lunata; assay: Antifungal activity against Curvularia lunata NCIM 716 at 200 ug/disk after 48 hrs by agar disk diffusion method; type: functional; settings: NCIM 716, 48 h, read-out: IZ; how it was run: as §2

Compared with CC(=O)N1CCN(c2ccc(OCC3COC(Cn4ccnc4)(c4ccc(Cl)cc4Cl)O3)cc2)CC1 (stereo unspecified) [KETOCONAZOLE], Cc1ccc(S(=O)(=O)CC(C2C(=N)ON=C2N)S(=O)(=O)c2ccc(C)cc2)cc1 (stereo unspecified) is lower in zone of inhibition at 200 µg/disc: 44 mm for the first, 30 mm for the second.

Work on NC1=NC(=S)N=C(N)C1C(CS(=O)(=O)c1ccccc1)S(=O)(=O)c1ccccc1 (stereo unspecified) yielded a zone of inhibition at 200 µg/disc of 22 mm.

test system: Aspergillus niger; assay: Antifungal activity against Aspergillus niger NCIM 596 at 100 ug/disk after 48 hrs by agar disk diffusion method; type: functional; settings: NCIM 596, 48 h, read-out: IZ; how it was run: as §2

Compared with CC(=O)N1CCN(c2ccc(OCC3COC(Cn4ccnc4)(c4ccc(Cl)cc4Cl)O3)cc2)CC1 (stereo unspecified) [KETOCONAZOLE], Cc1ccc(S(=O)(=O)CC(C2C(=N)ON=C2N)S(=O)(=O)c2ccc(C)cc2)cc1 (stereo unspecified) is lower in zone of inhibition at 100 µg/disc: 36 mm for the first, 26 mm for the second.

NC1=NC(=S)N=C(N)C1C(CS(=O)(=O)c1ccccc1)S(=O)(=O)c1ccccc1 (stereo unspecified) gave a zone of inhibition at 100 µg/disc of 16 mm.

test system: Aspergillus niger; assay: Antifungal activity against Aspergillus niger NCIM 596 at 200 ug/disk after 48 hrs by agar disk diffusion method; type: functional; settings: NCIM 596, 48 h, read-out: IZ; how it was run: as §2

First: CC(=O)N1CCN(c2ccc(OCC3COC(Cn4ccnc4)(c4ccc(Cl)cc4Cl)O3)cc2)CC1 (stereo unspecified) [KETOCONAZOLE]
Second: Cc1ccc(S(=O)(=O)CC(C2C(=N)ON=C2N)S(=O)(=O)c2ccc(C)cc2)cc1 (stereo unspecified)
The zone of inhibition at 200 µg/disc of the first is higher: 39 mm for the first, 29 mm for the second.

With NC1=NC(=S)N=C(N)C1C(CS(=O)(=O)c1ccccc1)S(=O)(=O)c1ccccc1 (stereo unspecified) the zone of inhibition at 200 µg/disc was 19 mm.

test system: Fusarium solani; assay: Antifungal activity against Fusarium solani NCIM 1330 after 48 hrs by microdilution susceptibility method; type: functional; settings: NCIM 1330, 48 h
How it was run: (§3)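 Broth microdilution MIC; fungal suspensions were inoculated into wells containing compound dissolved in DMSO. Incubation was at 36 °C for 48 h. MIC was recorded as the lowest concentration with no turbidity. Ketoconazole was the reference antifungal.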

CC(=O)N1CCN(c2ccc(OCC3COC(Cn4ccnc4)(c4ccc(Cl)cc4Cl)O3)cc2)CC1 (stereo unspecified) [KETOCONAZOLE] showed an MIC of 12.5 µg/mL (≈ 23.5 µM).

test system: Curvularia lunata; assay: Antifungal activity against Curvularia lunata NCIM 716 after 48 hrs by microdilution susceptibility method; type: functional; settings: NCIM 716, 48 h; how it was run: as §3

CC(=O)N1CCN(c2ccc(OCC3COC(Cn4ccnc4)(c4ccc(Cl)cc4Cl)O3)cc2)CC1 (stereo unspecified) [KETOCONAZOLE] showed an MIC of 6.25 µg/mL (≈ 11.8 µM).

test system: Aspergillus niger; assay: Antifungal activity against Aspergillus niger NCIM 596 after 48 hrs by microdilution susceptibility method; type: functional; settings: NCIM 596, 48 h; how it was run: as §3

Work on CC(=O)N1CCN(c2ccc(OCC3COC(Cn4ccnc4)(c4ccc(Cl)cc4Cl)O3)cc2)CC1 (stereo unspecified) [KETOCONAZOLE] yielded an MIC of 6.25 µg/mL (≈ 11.8 µM).

test system: Radical scavenging activity; assay: Antioxidant activity assessed as DPPH free radical scavenging activity at 100 uM after 20 mins; type: functional; settings: not given
How it was run: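 DPPH scavenging: compound solutions were added to DPPH in dioxane/ethanol and kept at ambient temperature for 20 min. Absorbance was read at 517 nm. The test–control difference was expressed as percent DPPH radical scavenging.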

First: Cc1ccc(S(=O)(=O)CC(C2C(=N)ON=C2N)S(=O)(=O)c2ccc(C)cc2)cc1 (stereo unspecified)
Second: NC1=NC(=S)N=C(N)C1C(CS(=O)(=O)c1ccccc1)S(=O)(=O)c1ccccc1 (stereo unspecified)
The inhibition of the first is higher: 80.8% for the first, 46.9% for the second.

test system: not listed separately; assay: Antioxidant activity assessed as nitric oxide production at 100 uM after 120 mins by Griess reagent method; type: functional; settings: not given
How it was run: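 Nitric oxide assay with Griess read-out. At intervals, 0.5 ml of incubation solution was mixed with 0.5 ml Griess reagent (1% sulfanilamide, 0.1% N-naphthylethylenediamine dihydrochloride, 2% o-phosphoric acid in water). The control received an equal amount of solvent and was handled identically.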

Compared with Cc1ccc(S(=O)(=O)CC(C2C(=N)ON=C2N)S(=O)(=O)c2ccc(C)cc2)cc1 (stereo unspecified), NC1=NC(=S)N=C(N)C1C(CS(=O)(=O)c1ccccc1)S(=O)(=O)c1ccccc1 (stereo unspecified) is lower in inhibition: 81.5% for the first, 45.8% for the second.
